An excerpt weighted towards active compounds, which were near 1.8% of everything screened.
Bfl-1 A1 inh – inhibitors of the anti-apoptotic protein A1, read as caspase activation | MEF A1-2A-BIM cells, Caspase-Glo 3/7 luminescence, 3 h; percent of clofoctol response, vehicle zero | caspase activation, % (no concentration beside the values) | 0.066% of 330,000 active | AID 2462;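 active = over half of replicate activation scores above 10%, or exactly half above 10 with the replicate mean above 10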
AI-2 QS mod – Vibrio harveyi AI-2 quorum sensing modulation; Vibrio harveyi JMH597 AI-2 luminescence/OD600 ratio, 9 h; stronger effect = lower value; strain lacks LuxN and CqsS sensors; 0 = neutral-control median; activity change, % at 7.5 µM; 0.4% of 300,000 active; AID 2094; in the data active = activity change below about -75%, passing the limit was not always enough;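 note: luminescence divided by OD600 gain over 9 h not by final OD600 alone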
LANA-H2A inh – blocks KSHV LANA binding to histone H2A/H2B | Q9QR71 | cell-free LANA-H2A/H2B peptide, fluorescence polarization | inhibition, % (concentration not given with the values) | 0.6% of 320,000 active | AID 2629; in the data active = inhibition mostly above about 10%, no sharp cut-off; inactive = mostly below about 6.7%
Target sequence (Q9QR71 whole entry, looked up): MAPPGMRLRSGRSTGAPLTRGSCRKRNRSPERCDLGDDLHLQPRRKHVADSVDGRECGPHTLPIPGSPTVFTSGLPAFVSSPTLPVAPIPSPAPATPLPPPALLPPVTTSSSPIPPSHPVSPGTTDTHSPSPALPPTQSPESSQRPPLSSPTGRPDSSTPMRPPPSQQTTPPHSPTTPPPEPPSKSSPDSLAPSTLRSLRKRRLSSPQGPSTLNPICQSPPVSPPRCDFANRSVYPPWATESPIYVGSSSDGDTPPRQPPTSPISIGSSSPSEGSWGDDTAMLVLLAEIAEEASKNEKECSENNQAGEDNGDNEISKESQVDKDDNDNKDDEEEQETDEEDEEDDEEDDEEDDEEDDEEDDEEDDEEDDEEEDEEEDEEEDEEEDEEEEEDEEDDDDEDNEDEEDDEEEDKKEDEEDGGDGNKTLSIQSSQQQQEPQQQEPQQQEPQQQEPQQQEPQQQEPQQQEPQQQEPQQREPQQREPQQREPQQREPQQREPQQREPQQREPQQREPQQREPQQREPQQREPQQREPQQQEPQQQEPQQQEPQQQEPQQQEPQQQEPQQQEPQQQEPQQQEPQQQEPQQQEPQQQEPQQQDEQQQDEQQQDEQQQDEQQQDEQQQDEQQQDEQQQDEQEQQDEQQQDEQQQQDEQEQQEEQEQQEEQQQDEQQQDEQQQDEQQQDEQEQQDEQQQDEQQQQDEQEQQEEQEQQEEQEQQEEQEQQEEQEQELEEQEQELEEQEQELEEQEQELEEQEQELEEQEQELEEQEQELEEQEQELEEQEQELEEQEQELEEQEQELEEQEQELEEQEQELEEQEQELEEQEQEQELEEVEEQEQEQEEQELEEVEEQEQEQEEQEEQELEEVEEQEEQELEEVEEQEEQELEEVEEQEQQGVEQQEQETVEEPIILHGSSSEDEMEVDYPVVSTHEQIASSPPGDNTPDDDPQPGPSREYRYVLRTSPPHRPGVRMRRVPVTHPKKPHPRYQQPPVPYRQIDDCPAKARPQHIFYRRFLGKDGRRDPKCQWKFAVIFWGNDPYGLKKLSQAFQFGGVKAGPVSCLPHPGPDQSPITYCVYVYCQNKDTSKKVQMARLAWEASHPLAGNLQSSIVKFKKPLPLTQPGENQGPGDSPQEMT
HKDC1 inh – inhibitors of human hexokinase HKDC1; 0.16% of 340,000 active; Q2TB90; AID 493160; recombinant HKDC1, G6PDH/diaphorase resazurin coupled fluorescence; inhibition, % at 20 µM;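 active = inhibition above about 35% when tested at 20 µM, limit read from the data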
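Test system: HK5 enzyme. Quantity: 5 µg/mL HK5 final. Reagent: glucose and ATP substrates. Schedule: 90 min reaction incubation at room temperature, dark. Technique: resazurin-to-resorufin fluorescence via G6PDH and diaphorase coupling, 525/613 nm. Control set: DMSO wells with and without enzyme mix.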
ATG4B inhibitor – ATG4B (human) cysteine protease inhibition. 0.51% of 340,000 active. ATG4B cleavage of LC3-PLA2, NBD-HPC fluorescence, 1 h. inhibition, % at 8.33 µM. AID 504462. Q9Y4P1; in the data active = inhibition above about 40%
HDAC3 inhib – inhibitors of human histone deacetylase 3 | inhibition, % at 8.3 µM | 0.15% of 320,000 active | recombinant HDAC3, fluorogenic peptide/trypsin coupled, fluorescence; in the data active = inhibition above about 26%, passing the limit was not always enough
Hits are given with their value; i = inactive; ? = inconclusive; nt = not tested or not shown; + = active, no number; ! = repeats disagree.

SMILES	Bfl-1 A1 inh	AI-2 QS mod	LANA-H2A inh	HKDC1 inh	ATG4B inhibitor	HDAC3 inhib
C=CCC[C@@H](Cc1ccc(F)cc1)C(=O)OCCNC(=O)[C@@H](CC=C)CC(=O)N[C@@H](CO)Cc1ccccc1	i	nt	26	i	i	i
CC[C@@]1(C(=O)OC)N[C@H](CN(C)C(=O)C2CCCCC2)[C@@H]2C(=O)N(C)C(=O)[C@@H]21	i	nt	+	i	i	i
O=C(CN1C(=O)C2CC=CCC2C1=O)NCC1COc2ccccc2O1 (stereo not given)	i	i	51	i	i	i
CC(C)(C)N(Cc1ccccc1)C(=O)COC(=O)CNC(=O)c1ccco1	16	i	i	i	i	i
Cc1cc(C)n(-c2ccc(NC(=O)C3CCCCN3C(=O)c3occc3C)cc2)n1 (stereo not given)	i	i	i	i	i	i
N#CC1=C(N)Oc2c(oc(CO)cc2=O)C1c1ccccc1[N+](=O)[O-] (stereo not given)	i	i	i	i	i	i
C/C(=N\Nc1ncnc2sc(C)c(C)c12)c1ccccn1	i	-88	i	i	i	i
Cc1ccc(-n2nnc3c(=O)n(CC(=O)N4CCCC4)cnc32)cc1	i	nt	10.1	i	i	i
O=C(NCc1ccc(F)cc1)c1cc(S(=O)(=O)N2CCCCC2)ccc1Cl	i	nt	79	i	i	i
COC(=O)C(C)Oc1cc(OC(C)C(=O)OC)c2c(-c3ccccc3)cc(=O)oc2c1 (stereo not given)	5.3	i	i	i	i	i
Cc1nc(S/C(=C\c2ccc(-c3ccc(C(=O)O)c(Cl)c3)o2)C(=O)O)n[nH]1	nt	i	nt	i	i	nt
CCN(CCCc1ccccc1)CCCc1ccccc1	nt	i	38	i	i	nt
CCS(=O)(=O)N1CCC(C(=O)Oc2ccccc2Cl)CC1	i	i	i	i	i	i
Cc1c(N)cccc1N	i	nt	123	i	i	i
COc1cc(NC(=O)CN2C(=O)CN(C)C2=O)c(C)cc1[N+](=O)[O-]	i	i	i	i	i	i
COc1ccc2ccccc2c1/C=N\NC(=O)c1ccc(C)s1	i	i	i	i	i	i
CCOc1ccc(N2C(=O)S/C(=C\c3cccn3C)C2=O)cc1	i	i	20	i	i	i
Cc1ccc(C2(C)NC(=O)N(CC(=O)NNC(=O)c3ccccc3F)C2=O)cc1 (stereo not given)	i	nt	21.5	i	i	i
Cc1ccccc1-c1cc(C(=O)NCc2ccc(OC(F)(F)F)cc2)n(CC2CC(c3cccnc3)=NO2)n1 (stereo not given)	i	nt	i	i	i	?
COc1ccc(N2CCN(C(=O)CS(=O)Cc3nc(-c4ccc(OC)c(OC)c4)oc3C)CC2)cc1 (stereo not given)	i	i	16	i	i	i
COc1ccc(C(=O)NC(CCSC)C(=O)N2CCCCCC2)cc1 (stereo not given)	i	i	30.8	i	i	i
Cc1cc(C)cc(Cn2ncc(Cl)c(Cl)c2=O)c1	6.7	i	i	i	i	i
Cc1cc(C)cc(NC(=O)CSc2nnc(-c3ccncc3)o2)c1	i	i	i	i	i	i
O=C(NNc1nc2ccc(F)cc2s1)c1cccc(F)c1	i	-119	i	i	i	i
O=C(c1ccccc1)c1coc2c1C(=O)c1ccccc1C2=O	i	i	i	i	i	i
SMILES	Bfl-1 A1 inh	AI-2 QS mod	LANA-H2A inh	HKDC1 inh	ATG4B inhibitor	HDAC3 inhib
CC(NC(=O)c1cccc(S(=O)(=O)N2CCc3ccccc32)c1)c1ccco1 (stereo not given)	i	nt	135	i	i	i
CC1CCc2onc(C(=O)NCc3ccco3)c2C1 (stereo not given)	i	i	+	i	i	i
Nc1cccc2nc3ccccc3cc12	nt	i	i	i	i	nt
CC(C)(C)c1nc(SCC(=O)N2CCCC2)c2ccccc2n1	i	i	i	i	i	i
CCC1(C(=O)NC(=Nc2ccccc2)Nc2ccccc2)CCOC1=O (stereo not given)	nt	nt	nt	i	i	nt
Cc1ccc(OCC(=O)N/N=C\c2cccn2C)c([N+](=O)[O-])c1	i	i	i	i	i	i
COc1ccc(OCCN2CCN(C(=O)c3ccc(OC(F)F)c(OC)c3)CC2)cc1	i	i	i	i	i	i
O=C(c1ccco1)N1N=C(c2ccco2)CC1c1ccc(Cl)cc1Cl (stereo not given)	i	nt	+	i	i	i
CC(C)c1ccc(NC(=O)COc2ccccn2)cc1	i	-82.7	i	i	i	i
O=C(CCNC(=O)c1ccc([N+](=O)[O-])cc1)Nc1cccc(S(=O)(=O)N2CCCCCC2)c1	i	nt	12	i	i	i
Cc1ccc(NC2=C/C(=N/S(=O)(=O)c3cccs3)c3ccccc3C2=O)cc1	i	i	i	i	i	i
Cc1cc(C(=O)C(C(c2ccccc2)N2CCOCC2)N2CCOCC2)ccc1Cl (stereo not given)	nt	nt	nt	i	i	nt
COc1cc(CNCCc2ccccc2)ccc1OCC(=O)NC(C)(C)C	i	i	i	i	i	i
Cc1ccc(C(C)C)c(OCc2n[nH]c(=S)o2)c1	i	i	i	i	i	i
NS(=O)(=O)c1ccc(N/N=C/c2cn(-c3ccccc3)nc2-c2ccccc2)c([N+](=O)[O-])c1	5.8	i	i	i	i	i
CC1(c2ccccc2)NC(=O)N(CC(=O)NNC(=O)c2ccccc2F)C1=O (stereo not given)	nt	nt	nt	i	i	nt
CC(C)(C)c1ccc(S(=O)(=O)NCCc2ccncc2)cc1	i	i	i	i	i	i
O=C(C[n+]1ccccc1)N/N=C/c1cc(Br)cc(Br)c1O	i	-149	i	i	i	i
O=C(C1CCCN(S(=O)(=O)c2cccc3cccnc23)C1)N1CCN(c2ccc(F)cc2)CC1 (stereo not given)	i	i	24.8	i	i	i
COc1ccc(C(C(=O)NC(C)(C)C)N(Cc2ccccc2)C(=O)CCC(=O)Nc2cc(C)on2)cc1 (stereo not given)	i	i	i	i	i	i
COCCCn1c(SCC(=O)Nc2ccc(NC(=O)c3ccco3)c(OC)c2)nc2ccccc2c1=O	i	nt	28.0	i	i	i
COc1ccc(CCNC(=O)CCOc2cc(C)ccc2C)cc1OC	i	i	i	i	i	i
COc1cc2[nH]c(C(=O)N3CCC(Cc4ccccc4)CC3)cc2c(OC)c1OC	i	i	i	i	i	i
CCOCCCNc1nc2nc3ccc(C)cn3c(=O)c2cc1C(=O)NCC1CCCO1 (stereo not given)	i	i	i	i	i	i
CC(NCC(=O)Nc1ccccc1C(=O)NC1CC1)c1ccc(S(N)(=O)=O)cc1 (stereo not given)	i	nt	+	i	i	i
CCOC(=O)C1CCCN(c2c(NCCN(CC)c3ccccc3)c(=O)c2=O)C1 (stereo not given)	i	i	i	i	i	i
CCN1C(=O)C(CC(=O)Nc2ccc(OC)cc2)N(CCc2ccc(OC)cc2)C1=S (stereo not given)	i	i	i	i	i	i
